# Published values pooled from the literature.
# Lines come from different studies, so protocols differ.
# Target: Dual specificity tyrosine-phosphorylation-regulated kinase 2 (DYRK2, Homo sapiens, UniProt Q92630)
# Technique: competition with immobilised ligand
# One construct used (Q92630 1-601): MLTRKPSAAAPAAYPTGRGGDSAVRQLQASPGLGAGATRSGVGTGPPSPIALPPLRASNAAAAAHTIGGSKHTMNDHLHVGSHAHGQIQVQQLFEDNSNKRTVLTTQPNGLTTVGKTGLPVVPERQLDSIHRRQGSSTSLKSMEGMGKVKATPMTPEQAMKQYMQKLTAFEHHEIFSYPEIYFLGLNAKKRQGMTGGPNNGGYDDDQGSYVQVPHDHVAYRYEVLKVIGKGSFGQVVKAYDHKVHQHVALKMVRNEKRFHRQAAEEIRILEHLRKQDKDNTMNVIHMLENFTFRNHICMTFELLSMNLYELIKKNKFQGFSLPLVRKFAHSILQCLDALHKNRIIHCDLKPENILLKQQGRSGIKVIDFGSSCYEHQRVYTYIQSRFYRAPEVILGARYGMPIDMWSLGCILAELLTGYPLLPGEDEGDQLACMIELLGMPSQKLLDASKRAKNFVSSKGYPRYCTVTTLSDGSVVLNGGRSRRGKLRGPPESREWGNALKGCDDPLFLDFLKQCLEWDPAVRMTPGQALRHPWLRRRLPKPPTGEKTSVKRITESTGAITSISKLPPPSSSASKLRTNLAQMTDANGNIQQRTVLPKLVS
Structure (SMILES),read-out,concentration,remaining binding [%]
C[C@@H](c1ccc(-n2cnc3c(N)ncnc32)cc1)N1CCc2nn(C)c(Cc3ccccc3)c2C1=O,binding,0.1 µM,79
COc1ncc2cc3ccccc3nc2c1C#N,cell-free assay,5 µM,85
CS(=O)(=O)N1CCCC(NC(=O)[C@H](CCC2CCCCC2)NC(=O)c2ccc(CNc3ncnc4c3nnn4-c3ccccc3)cc2)C1 (some centres unmarked),cell-free assay,0.1 µM,100
CCN1CCN(Cc2ccc(C(=O)Nc3ccc(C)c(Oc4ccc5c(c4)CC(=O)N5)c3)cc2C(F)(F)F)CC1,binding,1 µM,95
O=C(NCC1CCOCC1)c1n[nH]cc1NC(=O)c1c(F)cccc1F,binding,1 µM,8.3
COc1cnc(Nc2cccc(S(N)(=O)=O)c2)nc1N1CCN(c2ccccc2)C(=O)C1,binding,1 µM,56
Cc1cnc(Nc2ccc(C(=O)N3CCC(N4CCCC4)CC3)cc2)nc1-c1cc2ccccc2s1,binding,1 µM,1.3
CO[C@@H](C)c1c(Nc2ccc([C@H](N(C)C(=O)C3CCS(=O)(=O)CC3)C(F)(F)F)cc2)cnc2cc(Cl)nn12,cell-free assay,1 µM,89
O=C(NCCCN1CCOCC1)c1ccc(Nc2ncc(Cl)c(-c3ccc(Cl)s3)n2)cc1,binding,1 µM,2.9
Nc1ncc2c(n1)-c1c([nH]c3ccc(C#CC4CC4)cc13)CCCC2,binding,1 µM,100
C[C@H](c1ccc(F)cc1)N(Cc1cccc(C(=O)O)c1)C(=O)c1cnc2ccccc2c1,cell-free assay,1 µM,85
CNC(=O)[C@@H]1CC[C@@H](n2c(-c3ccc4cnccc4c3)nc3ccc(C(=O)NCc4cccc(C(N)=O)c4)cc32)C1,binding,1 µM,86
O=C(NCCCN1CCOCC1)c1ccc(Nc2nccc(-c3cc4ccccc4s3)n2)cc1,binding,1 µM,16
CCCOc1ccc([C@H]2[C@H](C(=O)O)[C@@H](c3ccc4c(c3)OCO4)CN2CC(=O)Nc2c(CC)cccc2CC)cc1,cell-free assay,1 µM,74
